Compound activity from PubChem.
H9c2 TAG inh – inhibitors of triacylglycerol accumulation | H9c2 cells, Nile Red lipid (TAG) fluorescence; cells loaded with 200 µM oleic acid | inhibition, % at 12.5 µM | 230,000 compounds, 0.66% hits | AID 651582;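 active = pattern-corrected inhibition of lipid staining of at least 50% with the nuclear-stain viability signal not falling by more than 50%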
Vif imaging – blocks HIV Vif function | HEK293T cells, Vif self-association by quenched fluorescence, imaging, 24 h | inhibition, % at 7.49 µM | 340,000 compounds, 0.35% hits; in the data active = inhibition above about 50%, passing the limit was not always enough; inconclusive = no clear call, values can overlap the other calls; inactive = below about 31%
SR-BI DiI-HDL act – activators of SR-BI mediated HDL lipid uptake. 320,000 compounds, 0.096% hits. CHO ldlA[mSR-BI] cells, DiI-HDL uptake fluorescence, 3 h; 100 = double the neutral-control signal. activation, % at 12.5 µM;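 active = mean replicate activation of at least 60% and every replicate at or above 60%; inconclusive = mean or all-replicate condition met, but not both; inactive = mean below 60% and not all replicates reaching 60%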
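Material: SR-BI-overexpressing, LDLR-lacking CHO cells; schedule: compound exposure 3 h, 37 °C; reagent: DiI-labelled HDL at 10 µg/mL final; technique: bottom-read fluorescence, 550/595 nm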
SR-BI HDL uptake – blocks mouse SR-BI lipid uptake from DiI-HDL; Q61009; AID 488896; inhibition, % at 12.5 µM; ldlA[mSR-BI] CHO cells, DiI-HDL uptake fluorescence, 3 h; 320,000 compounds, 0.96% hits;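 active = mean replicate inhibition of at least 70% and a set share of replicates each scoring 70 or more; inconclusive = meets just one of the two criteria; inactive = fails both criteria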
Target sequence (Q61009 whole entry, looked up): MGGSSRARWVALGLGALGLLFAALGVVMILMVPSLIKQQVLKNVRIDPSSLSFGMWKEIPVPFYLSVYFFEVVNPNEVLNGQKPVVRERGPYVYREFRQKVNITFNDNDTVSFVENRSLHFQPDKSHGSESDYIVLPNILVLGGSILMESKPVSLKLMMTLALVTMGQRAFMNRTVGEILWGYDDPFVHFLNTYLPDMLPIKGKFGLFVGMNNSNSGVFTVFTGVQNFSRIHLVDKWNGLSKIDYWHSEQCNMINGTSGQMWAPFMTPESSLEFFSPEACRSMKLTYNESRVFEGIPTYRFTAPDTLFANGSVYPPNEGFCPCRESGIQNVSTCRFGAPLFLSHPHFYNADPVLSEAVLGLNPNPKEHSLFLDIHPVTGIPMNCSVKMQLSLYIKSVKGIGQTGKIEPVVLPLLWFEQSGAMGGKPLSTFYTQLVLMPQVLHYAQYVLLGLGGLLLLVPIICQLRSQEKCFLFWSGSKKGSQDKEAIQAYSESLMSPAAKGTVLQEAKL
Bfl-1 A1 inh – inhibitors of the anti-apoptotic protein A1, read as caspase activation; MEF A1-2A-BIM cells, Caspase-Glo 3/7 luminescence, 3 h; percent of clofoctol response, vehicle zero; caspase activation, % (no concentration beside the values); 330,000 compounds, 0.066% hits; AID 2462;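 active = over half of replicate activation scores above 10%, or exactly half above 10 with the replicate mean above 10; inconclusive = replicate mean below 10 yet half the replicates above 10; inactive = over half of replicates below 10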
Each line names hits and unclear results; the compound was inactive in the other large screens; ! = not confirmed by another sample. Hits are enriched below; roughly 1.6% of the tested compounds scored in any of these assays.

COC(=O)c1cc(C(=O)NCC2CCCCC2)cc([N+](=O)[O-])c1	none (no result: H9c2 TAG inh)
O=c1c2ccccc2nnn1CSc1nnc(Nc2ccccc2)s1	Vif imaging 51
O=C(COC(=O)C(Cc1ccccc1)NC(=O)c1cccs1)NCc1ccccc1 (configuration not stated)	Vif imaging 59
Cc1ncc(CO)c(/C=N/NC(=O)c2cc3c(s2)CCCC3)c1O	SR-BI HDL uptake 104
COc1cc(OC)c(OC)cc1/C=N/N(C)c1ccccc1	SR-BI HDL uptake 81 (no result: H9c2 TAG inh)
CCOC(=O)c1cnn(-c2ccccc2)c1NC(=O)c1ccccc1C	Vif imaging 54 (no result: H9c2 TAG inh)
CSc1nsc2nc(=O)c(/C=C3\C(C)=Nc4ccc(C)cc43)c(N)n12	none
O=C(NNC(=O)c1ccccc1O)c1ccc(Cl)cc1	SR-BI HDL uptake 88
CC(=O)NC1=NN(C(C)=O)C(C)(c2ccco2)S1 (configuration not stated)	Vif imaging 51
COc1ccc(CCC(=O)Nc2cccc(S(=O)(=O)N3CCCC3)c2)cc1OC	none (no result: Bfl-1 A1 inh)
O=C(Nc1ccccc1Cl)c1cc(C2CCCCN2C(=O)CCCc2ccccc2)on1 (configuration not stated)	none (no result: SR-BI DiI-HDL act, SR-BI HDL uptake, Bfl-1 A1 inh)
COc1ccc(CNC(=O)COc2cc3c(c4oc(=O)cc(C)c24)CCC(C)(C)O3)cc1	none (no result: H9c2 TAG inh)
Cc1ccc(S(=O)(=O)N(C)C)cc1NC(=O)C(C)OC(=O)c1ccc2c(=O)n3c(nc2c1)CCC3 (configuration not stated)	none (no result: Bfl-1 A1 inh)
CCOC(=O)C1CCN(C(=O)c2ccc(N3CCCC3=O)cc2)CC1	none
O=C(CN1C(=O)NC2(CCCCCC2)C1=O)NCc1ccccc1Cl	none
COc1ccc(CN2CCC(=O)N([C@H](CO)c3ccccc3)CC2)cc1	none
O=C1C(Nc2ccccc2)=C2CCCC=C2N1c1ccccc1	SR-BI HDL uptake 79
O=C(Cn1cc(S(=O)(=O)Cc2cccc(F)c2)c2ccccc21)N1CCOCC1	none
O=C(O)/C=C/c1cnn(-c2ccccc2)c1	none (no result: Bfl-1 A1 inh)
COc1ccc2sc(-c3ccccc3OC)c(-c3ccc(OC)nc3)c2c1	none
CS(=O)(=O)c1ncc(Cl)c(C(=O)Nc2ccc(OC(F)F)cc2)n1	Vif imaging 54, Bfl-1 A1 inh 18 (no result: H9c2 TAG inh)
Cc1cccc(OCC(=O)Nc2ccc(N3CCCC3)cc2)c1C	SR-BI HDL uptake 71.2 (no result: H9c2 TAG inh)
COc1cc(/C=C2/C(=N)N3C=CSC3=NC2=O)ccc1OCCCOc1cc(C)ccc1C	Bfl-1 A1 inh 8.5 (no result: H9c2 TAG inh)
CCCN(CCC)c1nc(N)nc(-c2cc(Cl)ccc2OC)n1	SR-BI HDL uptake 82
CCc1cc2c(=O)c(-c3cscn3)coc2c(CN(C)C)c1O	none
CC1=Nc2ccc(C)cc2/C1=C/c1c(N)n2oc(C)cc2nc1=O	SR-BI HDL uptake 92.8!
CCCS(=O)(=O)N1CCCC(C(=O)NCCCN2CCN(c3ccccc3F)CC2)C1 (configuration not stated)	Vif imaging 59.0 (no result: H9c2 TAG inh)
CCCC1NC(=O)c2cc3ccccc3cc2-n2c1nc1ccc(F)cc1c2=O (configuration not stated)	none (no result: SR-BI DiI-HDL act, SR-BI HDL uptake, Bfl-1 A1 inh)
Cc1ccccc1Oc1nc2c(C)cccn2c(=O)c1/C=C(\C#N)C(=O)Nc1c(C)n(C)n(-c2ccccc2)c1=O	Vif imaging 124
CN=c1scc(-c2ccc(F)cc2)n1/N=C/c1ccc(O)c(O)c1	SR-BI HDL uptake 78 (no result: Bfl-1 A1 inh)
COc1ccc(N=C(c2ccccc2)c2c(C)[nH]n(-c3ccccc3)c2=O)c(OC)c1	none
O=C(COC(=O)/C=C/c1ccc([N+](=O)[O-])cc1)NNC(=O)c1ccccc1	none
CCOc1cccc(C(=O)Nc2nc(-c3ccc(S(=O)(=O)N4CCOCC4)cc3)cs2)c1	SR-BI HDL uptake 79
O=C1/C(=C\c2ccc(O)c(O)c2)SC(=S)N1Cc1ccccc1	SR-BI HDL uptake 83 (no result: H9c2 TAG inh)
O=C(NCCCNc1ccc([N+](=O)[O-])cc1)C(F)(F)F	none
O=C(COc1ccc(S(=O)(=O)N2CCOCC2)cc1Cl)NCCN1CCOCC1	none (no result: H9c2 TAG inh, SR-BI DiI-HDL act, SR-BI HDL uptake)
O=C(COc1ccc2ccc(=O)oc2c1)N1CCN(C(=O)C2COc3ccccc3O2)CC1 (configuration not stated)	none (no result: H9c2 TAG inh)
COc1ccc(N2CN=C3SCC(=O)N3C2)cc1	none
O=C(Cc1cccc(NC(=O)C2CCCN(C(=O)CCc3ccccc3)C2)c1)Nc1cccc(C(=O)N2CCCC2)c1 (configuration not stated)	SR-BI HDL uptake 77.5
O=C(CCC(=O)N1CCN(c2ccccc2F)CC1)N1CCN(c2ccccc2)CC1	Bfl-1 A1 inh 9.4
CCCCOc1ccc(/C=C/C2=CC(C)(C)NC(=S)N2)cc1OCC	SR-BI HDL uptake 89.1
O=C(Nc1ccnc(-c2cccnc2)n1)c1cccs1	Vif imaging 119.3
COc1cc(OC)cc(-c2sc3ccc(OC)cc3c2-c2ccc(OCCN3CCOCC3)cc2)c1	Vif imaging 61 (no result: Bfl-1 A1 inh)
CCOC(=O)Cc1csc(NC(=O)c2sc3nc4c(C)cc(C)cc4cc3c2N)n1	SR-BI HDL uptake 80.2 (no result: H9c2 TAG inh)
C=CCOC(=O)C1=C(C)NC(=O)NC1c1cc2c(cc1Br)OCO2 (configuration not stated)	none (no result: H9c2 TAG inh)
O=C(CC1C=Cc2ccccc2N1C(=O)c1ccccc1)c1ccccc1 (configuration not stated)	none (no result: H9c2 TAG inh)
COc1ccc(-c2[nH]c(-c3ccc4c(c3)OCO4)nc2-c2ccccc2)cc1	none (no result: Vif imaging)
O=C(N/N=C/c1sc2ccccc2c1O)c1cccc2ccccc12	SR-BI HDL uptake 106.5 (no result: H9c2 TAG inh, Vif imaging)
Fc1c(F)c(-n2nnc3ccccc32)c(F)c(F)c1Cl	Vif imaging 60 (no result: H9c2 TAG inh)
CCN(CC)S(=O)(=O)c1cc(C(=O)NC2=NCCS2)ccc1Cl	SR-BI HDL uptake 73.9
Cc1ccc(S(=O)(=O)N2CCCCC2)cc1NC(=O)Cn1ncc(Cl)c(Cl)c1=O	none
Cc1c(C(=O)N2CCCCC2)sc(NC(=O)C2CC2)c1C#N	SR-BI DiI-HDL act 241 (no result: H9c2 TAG inh)
CCN(c1ccccc1)S(=O)(=O)c1ccc(NC(=O)c2nc(S(C)(=O)=O)ncc2Cl)cc1	none (no result: H9c2 TAG inh)
O=C(COC(=O)c1cccc(S(=O)(=O)NCc2ccccc2)c1)NC1CC1	none
S=C1Cc2ccccc2N1	SR-BI HDL uptake 97 (no result: Bfl-1 A1 inh)
COC1(C)CC2C(CC1OC(=O)c1cc([N+](=O)[O-])cc([N+](=O)[O-])c1)C2(C)C (configuration not stated)	SR-BI HDL uptake 93.2! (no result: H9c2 TAG inh)
O=S(=O)(c1ccccc1)N1CCN(c2nnc(-c3ccccc3)c3ccccc23)CC1	none (no result: SR-BI DiI-HDL act, SR-BI HDL uptake)
NS(=O)(=O)c1ccc(N/N=C/c2cn(-c3ccccc3)nc2-c2cccs2)c([N+](=O)[O-])c1	SR-BI HDL uptake 103.8
O=C(NNC(=O)c1ccccc1OCc1ccccc1)c1ccccc1F	none (no result: H9c2 TAG inh)
Cc1cccc2nc(CSc3nc4ccc([N+](=O)[O-])cc4[nH]3)c(Br)n12	Vif imaging 54 (no result: H9c2 TAG inh)
Cc1cccc(C)c1NC(=O)c1nc(S(=O)(=O)Cc2ccccc2)ncc1Cl	none (no result: H9c2 TAG inh, Bfl-1 A1 inh)
CCOC(=O)c1ccc(NC(=O)c2cc3c(s2)CCC3)cc1	none (no result: SR-BI DiI-HDL act, SR-BI HDL uptake)
COc1ccccc1-c1nc(S(=O)(=O)c2ccc(Cl)cc2)c(N(C)C)o1	Vif imaging 53 (no result: H9c2 TAG inh)
O=C(Nc1c(F)cccc1F)c1cnc(N2CCN(c3ccccn3)CC2)c2ccccc12	none
